Compound activity as filed in PubChem.
An excerpt weighted towards active compounds, which were near 1.9% of everything screened.
M5 PAM: potentiates acetylcholine response at human M5 receptor. CHO-K1 hM5, Fluo-8 calcium, ACh EC20 PAM; 0% = ACh EC20, 100% = ACh EC100. activation, % at 3 µM. 0.3% of 360,000 active;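 active means activation above the run cutoff, the mean activation of all test compounds plus 3 SD, cut at about 18% in these data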
Target sequence (P08912 whole entry, looked up): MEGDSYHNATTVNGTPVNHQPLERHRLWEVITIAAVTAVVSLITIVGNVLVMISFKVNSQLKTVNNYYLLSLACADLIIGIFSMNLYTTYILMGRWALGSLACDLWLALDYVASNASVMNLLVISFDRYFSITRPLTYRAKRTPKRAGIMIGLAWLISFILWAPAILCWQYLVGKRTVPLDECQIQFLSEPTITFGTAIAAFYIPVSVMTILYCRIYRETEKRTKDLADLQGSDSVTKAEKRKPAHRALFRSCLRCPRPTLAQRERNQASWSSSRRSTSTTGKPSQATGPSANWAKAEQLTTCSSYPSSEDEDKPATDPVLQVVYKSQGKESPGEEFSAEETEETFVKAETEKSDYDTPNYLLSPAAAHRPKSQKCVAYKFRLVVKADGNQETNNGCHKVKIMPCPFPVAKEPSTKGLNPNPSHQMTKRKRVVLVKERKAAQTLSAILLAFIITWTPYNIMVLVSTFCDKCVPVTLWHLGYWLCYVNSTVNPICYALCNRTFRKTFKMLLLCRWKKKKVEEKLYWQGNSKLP
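system = human M5 receptor in CHO-K1 cells | compound = one concentration, 3 µM final (nominal) | schedule = Post-acetylcholine fluorescence recording 140 s | signal = Fluo-8 calcium dye fluorescence, kinetic read | benchmarks = low control EC20 acetylcholine (0%), high control EC100 acetylcholine (100%) | repeats = singlicate, one well per test compound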
CHRM5 agonist: CHRM5 agonism in calcium assay; AID 624037; CHO-K1 hM5 cells, Fluo-8 calcium fluorescence; 0% DMSO wells, 100% maximal acetylcholine response; P08912; activation, % at 3 µM; 0.19% of 360,000 active;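 active means activation above the run's mean over test compounds plus 3 SD, cut at about 23% in these data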;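 further: signal is peak over basal fluorescence ratio across the kinetic read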
CHRM5 antagonist: antagonists of human muscarinic M5 receptor (CHRM5). P08912. CHO-hM5 cells, Fluo-8 calcium fluorescence, ACh EC80. inhibition, % at 3 µM. 0.59% of 360,000 active. AID 624040;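 active means inhibition above a per-plate cutoff, the mean of that plate's test compounds plus 3 SD, cut at about 27% in these data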;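 further: 0% = acetylcholine EC80 with DMSO and 100% = DMSO without agonist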
M4 PAM: potentiates acetylcholine response at human M4 receptor. 0.4% of 360,000 active. CHO-K1 hM4/Gqi5, Fluo-8 calcium fluorescence, ACh EC20; 0% = ACh EC20, 100% = maximal ACh. activation, % at 3 µM;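 active means activation above its plate's cutoff, the mean activation of sample wells plus 3 SD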
M4 antag: antagonists of human muscarinic M4 receptor (CHRM4); P08173; CHO-hM4 cells, ACh EC80, Fluo-8 calcium fluorescence; inhibition, % at 3 µM; 0.73% of 360,000 active;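 active means inhibition above its plate's cutoff, the mean inhibition of sample wells plus 3 SD, cut at about 27% in these data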;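 further: 0% = acetylcholine EC80 with DMSO and 100% = DMSO without agonist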
M4 ag: CHRM4 agonism in calcium assay; P08173; CHO-K1 hM4/Gqi5, Fluo-8 calcium fluorescence; vehicle 0%, full acetylcholine response 100%; activation, % at 3 µM; 0.14% of 360,000 active;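 active means activation above the run mean over all test wells plus 3 SD, cut at about 32% in these data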;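 further: peak over basal fluorescence ratio per well then scaled between controls; 0% = DMSO wells and 100% = acetylcholine at EC100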
Numbers without * were called inactive.

SMILES	M5 PAM	CHRM5 agonist	CHRM5 antagonist	M4 PAM	M4 antag	M4 ag
COc1ccc(-c2n(CC(=O)OC3CC(C)CCC3C(C)C)c3ccccc3[n+]2C)cc1 (stereo not drawn)	-18	-7	40*	-15	22	4
O=C1NC(=O)N(Cc2ccccc2)C1=O	-2	1	5	-4	9	1
COc1ccccc1CN1CCC(CNS(=O)(=O)c2cc(-c3cc(C)no3)ccc2OC)CC1	-5	-8	2	-23	32*	1
Cc1ccc(-c2csc(NC(=O)c3ccc(-c4ccccc4)cc3)n2)o1	-6	8	16	-10	40*	9
COCCOC(=O)C1=C(C)NC(=O)NC1c1cccc2ccccc12 (stereo not drawn)	1	4	-13	3	-6	1
COc1ccc(NC(=O)C(C)Oc2ccc(/C(C)=N\O)cc2)cc1 (stereo not drawn)	-18	27*	-2	-1	-13	9
COc1ccc(-c2cc(C(=O)N3CCN(c4ncccn4)CC3)c3ccccc3n2)c(OC)c1	-17	4	20	-11	16	11
CCN1C=C(Cc2ccc(OC)cc2)C2=C(C1)C(c1ccc(OC)cc1)C(C#N)=C(N)O2 (stereo not drawn)	1	-4	-2	-7	0	1
CCOC(=O)C1CCCN(C(=O)Cc2ccc(C)cc2)C1 (stereo not drawn)	9	-3	-7	1	8	0
CCN(CC(=O)Nc1cc(C)on1)CC(=O)Nc1ccccc1C(F)(F)F	8	4	-16	8	0	2
C1=C(c2ccc(-c3ccccc3)cc2)Nc2ncnn2C1c1ccco1 (stereo not drawn)	-34	53*	16	-17	27*	62*
CCN(CC)Cc1ccccc1Sc1ccccc1	-18	-9	99*	-17	53*	0
CC(=O)NCCc1nc2cc(NC(=O)c3ccc(F)cc3)ccc2n1C	1	-2	6	-3	-1	0
CN(c1ccc(F)cc1)S(=O)(=O)c1ccc(Cl)c(C(=O)NCC(c2ccco2)N2CCCCC2)c1 (stereo not drawn)	7	-3	-3	-2	-3	4
O=C(c1ccc(S(=O)(=O)NCc2ccco2)cc1)N1CCN(Cc2ccccc2)CC1	4	3	-1	-3	-13	6
COc1cc(NC(=O)c2ccccc2-n2cnnn2)cc(OC)c1	8	-3	-12	-4	-12	0
Cc1cc2nc[nH]c(=O)n2n1	-2	0	2	1	-17	0
Cc1c(Cl)cccc1NC(=S)N(CCCN1CCOCC1)Cc1cccs1	-17	-5	3	-39	56*	2
N/C(=N\OC(=O)COc1ccc(Cl)cc1Cl)c1ccncc1	3	-9	-1	-6	-14	5
CN1CCN(C2=Nc3ccccc3Oc3ccc(Cl)cc32)CC1	-19	-1	72*	-16	37*	1
COC(=O)c1ccccc1N=C(SC)N(C)C	8	1	-5	5	-2	0
COc1ccc(OC)c(S(=O)(=O)N2CCCC(C)C2)c1 (stereo not drawn)	10	-2	-10	28*	-6	0
CN1CCN(S(=O)(=O)c2ccc(N(C)Cc3ccc(OC(F)F)cc3)c([N+](=O)[O-])c2)CC1	-7	0	3	4	6	12
COc1ccc(OC)c2cc3ccccc3cc12	4	6	-4	3	-5	1
CCn1c(SCC(=O)c2cc(OC)ccc2OC)nnc1C(C)C	7	-7	-9	19*	-12	1
SMILES	M5 PAM	CHRM5 agonist	CHRM5 antagonist	M4 PAM	M4 antag	M4 ag
CN(C)c1cc[n+](CC(=O)N2c3ccccc3Sc3ccccc32)cc1	-10	-15	14	-26	48*	0
O=c1[nH]c(C2CCN(S(=O)(=O)c3ccc4c(c3)OCCO4)CC2)nc2c1nnn2Cc1cccc(F)c1	1	-4	9	-23	79*	1
COc1cc(Cl)c(C)cc1NC(=O)c1ccc(NS(=O)(=O)c2ccc(F)c(F)c2)cc1	8	1	5	20*	-9	0
CC1=NN(C(N)=S)C(=O)C1N=Nc1cccc(Cl)c1 (stereo not drawn)	-5	1	6	-5	-12	1
O=C(CN1C(=O)c2ccccc2S1(=O)=O)c1ccc2c(c1)OCCO2	21*	2	-16	-2	-7	2
CCC1CCCCN1C/C=C/c1ccccc1[N+](=O)[O-] (stereo not drawn)	-21	-11	55*	-32	54*	1
COc1cc([C@@H]2c3cc4c(cc3[C@H](O)[C@H]3COC(=O)[C@H]23)OCO4)cc(OC)c1OC	-14	1	4	-16	55*	2
CCCNC(=O)c1c(N)n(-c2cccc(OC)c2)c2nc3ccccc3nc12	0	-2	10	-2	1	6
CN(Cc1ccccc1)C(=O)CCC1CCN(C(=O)CC2=CCCCC2)CC1	-6	5	12	2	-10	7
O=C(c1ccncc1)N1N=C(c2ccc(Br)cc2)CC1c1ccccc1O (stereo not drawn)	-9	-3	32*	-13	6	11
Cc1nnc(C)c2c(C)n(C(c3ccccc3)c3ccccc3)c(C)c12	0	-5	4	-3	8	1
CCOC(=O)/C(=C/c1ccc(Cl)cc1)NC(=O)c1ccco1	14	-5	-2	24*	-12	2
COC(=O)C1CCN(Cc2ccc(C)cc2)CC1	-4	-3	5	2	-2	0
CC(Sc1ccccc1)C(=O)N/N=C/c1cccnc1 (stereo not drawn)	4	-1	1	4	-10	4
Cc1ccc(NC(=O)C2CCCN(S(=O)(=O)c3cccc4nonc34)C2)cc1 (stereo not drawn)	-5	-2	29*	-6	2	1
Cc1cnc(C(=O)OCC(=O)N2c3ccccc3NC(=O)C2(C)C)cn1	3	-1	2	-1	1	1
CN(C)S(=O)(=O)c1ccc(Cl)c(C(=O)Nc2ccccc2[N+](=O)[O-])c1	4	-2	-3	0	-14	4
Cc1cc(Br)ccc1NC(=O)CNC(=O)CN1C(=O)NC2(CCCCCC2)C1=O	-3	1	7	-1	-1	2
O=C(COC(=O)c1cc([N+](=O)[O-])ccc1NCCO)Nc1cccc(S(=O)(=O)N2CCCC2)c1	-9	-4	15	-15	35*	5
OCCN1CCN(C2Cc3cc(Cl)ccc3Sc3ccc(Cl)cc32)CC1 (stereo not drawn) (tested in a mixture with another compound)	-11	-9	8	-17	21	13
